# Assays:
# MCF7 [1] = test: Induction of apoptosis in human MCF7 cells assessed as early apoptotic cells at 4 uM after 24 hrs by Annexin-V-FITC/propidium iodide staining based flow cytometric method (reference value: 2.36 to 2.86%); format: functional
# MCF7 [2] = test: Cell cycle arrest in human MCF7 cells assessed as accumulation at G2/M phase at 0.3 uM after 12 hrs by propidium iodide staining based flow cytometric method (reference value: 5.43 to 13.68%); format: functional
# MCF7 [3] = test: Induction of apoptosis in human MCF7 cells assessed as viable cells at 4 uM after 24 hrs by Annexin-V-FITC/propidium iodide staining based flow cytometric method (reference value: 91.6 to 92.7%); format: functional; conditions: MCF7, 24 h, read-out: Activity
# MCF7 [4] = test: Induction of apoptosis in human MCF7 cells assessed as viable cells at 12 uM after 24 hrs by Annexin-V-FITC/propidium iodide staining based flow cytometric method (reference value: 91.6 to 92.7%); format: functional; conditions: MCF7, 24 h, read-out: Activity
# MCF7 [5] = test: Induction of apoptosis in human MCF7 cells assessed as early apoptotic cells at 2 uM after 24 hrs by Annexin-V-FITC/propidium iodide staining based flow cytometric method (reference value: 2.36 to 2.86%); format: functional
# L02 = test: Cytotoxicity against human L02 cells after 24 hrs by MTT assay; format: cell-based; conditions: L02, 24 h
# Method in brief: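 Normal human liver L02 cells were tested at multiple concentrations in an MTT assay. Output is the median cytotoxic concentration (CC50).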
# HeLa = test: Cytotoxicity against human HeLa cells after 24 hrs by MTT assay; format: functional, cell-based
# Method in brief: (§1)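 In vitro antiproliferative screen by MTT assay against human MCF-7 breast, HeLa cervical, A549 lung adenocarcinoma and HepG-2 hepatoma cells. Output is the IC50.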
# MCF7 [6] = test: Cell cycle arrest in human MCF7 cells assessed as accumulation at G2/M phase at 0.6 uM after 12 hrs by propidium iodide staining based flow cytometric method (reference value: 5.43 to 13.68%); format: functional
# MCF7 [7] = test: Cell cycle arrest in human MCF7 cells assessed as accumulation at G1 phase at 0.9 uM after 12 hrs by propidium iodide staining based flow cytometric method (reference value: 58.69 to 62.23%); format: functional
# MCF7 [8] = test: Induction of apoptosis in human MCF7 cells assessed as early apoptotic cells at 8 uM after 24 hrs by Annexin-V-FITC/propidium iodide staining based flow cytometric method (reference value: 2.36 to 2.86%); format: functional
# A549 = test: Cytotoxicity against human A549 cells after 24 hrs by MTT assay; format: functional, cell-based; conditions: A549, 24 h; method in brief: as §1
# MCF7 [9] = test: Cytotoxicity against human MCF7 cells after 24 hrs by MTT assay; format: functional, cell-based; conditions: MCF7, 24 h; method in brief: as §1
# MCF7 [10] = test: Cell cycle arrest in human MCF7 cells assessed as accumulation at S phase at 0.6 uM after 4 hrs by propidium iodide staining based flow cytometric method (reference value: 29.55 to 32.22%); format: functional
# MCF7 [11] = test: Induction of apoptosis in human MCF7 cells assessed as necrotic cells at 4 uM after 24 hrs by Annexin-V-FITC/propidium iodide staining based flow cytometric method (reference value: 2.35 to 2.49%); format: functional
# MCF7 [12] = test: Cell cycle arrest in human MCF7 cells assessed as accumulation at S phase at 0.6 uM after 8 hrs by propidium iodide staining based flow cytometric method (reference value: 29.55 to 32.22%); format: functional
# MCF7 [13] = test: Induction of apoptosis in human MCF7 cells assessed as late apoptotic cells at 12 uM after 24 hrs by Annexin-V-FITC/propidium iodide staining based flow cytometric method (reference value: 2 to 3.7%); format: functional
# MCF7 [14] = test: Induction of apoptosis in human MCF7 cells assessed as necrotic cells at 12 uM after 24 hrs by Annexin-V-FITC/propidium iodide staining based flow cytometric method (reference value: 2.35 to 2.49%); format: functional
# MCF7 [15] = test: Cell cycle arrest in human MCF7 cells assessed as accumulation at G2/M phase at 0.6 uM after 4 hrs by propidium iodide staining based flow cytometric method (reference value: 7.59 to 9.58%); format: functional
# MCF7 [16] = test: Induction of apoptosis in human MCF7 cells assessed as necrotic cells at 8 uM after 24 hrs by Annexin-V-FITC/propidium iodide staining based flow cytometric method (reference value: 2.35 to 2.49%); format: functional
# MCF7 [17] = test: Induction of apoptosis in human MCF7 cells assessed as late apoptotic cells at 4 uM after 24 hrs by Annexin-V-FITC/propidium iodide staining based flow cytometric method (reference value: 2 to 3.7%); format: functional
# MCF7 [18] = test: Cell cycle arrest in human MCF7 cells assessed as accumulation at S phase at 0.3 uM after 12 hrs by propidium iodide staining based flow cytometric method (reference value: 27.63 to 32.34%); format: functional
# MCF7 [19] = test: Induction of apoptosis in human MCF7 cells assessed as late apoptotic cells at 8 uM after 24 hrs by Annexin-V-FITC/propidium iodide staining based flow cytometric method (reference value: 2 to 3.7%); format: functional
# MCF7 [20] = test: Induction of apoptosis in human MCF7 cells assessed as necrotic cells at 2 uM after 24 hrs by Annexin-V-FITC/propidium iodide staining based flow cytometric method (reference value: 2.35 to 2.49%); format: functional
# HepG2 = test: Cytotoxicity against human HepG2 cells after 24 hrs by MTT assay; format: functional, cell-based; conditions: HepG2, 24 h; method in brief: as §1
# MCF7 [21] = test: Cell cycle arrest in human MCF7 cells assessed as accumulation at G1 phase at 0.6 uM after 16 hrs by propidium iodide staining based flow cytometric method (reference value: 60.19 to 60.87%); format: functional
# MCF7 [22] = test: Induction of apoptosis in human MCF7 cells assessed as early apoptotic cells at 12 uM after 24 hrs by Annexin-V-FITC/propidium iodide staining based flow cytometric method (reference value: 2.36 to 2.86%); format: functional
# MCF7 [23] = test: Cell cycle arrest in human MCF7 cells assessed as accumulation at G1 phase at 0.6 uM after 8 hrs by propidium iodide staining based flow cytometric method (reference value: 60.19 to 60.87%); format: functional
# MCF7 [24] = test: Cell cycle arrest in human MCF7 cells assessed as accumulation at G2/M phase at 0.6 uM after 16 hrs by propidium iodide staining based flow cytometric method (reference value: 7.59 to 9.58%); format: functional
# MCF7 [25] = test: Cell cycle arrest in human MCF7 cells assessed as accumulation at G1 phase at 0.3 uM after 12 hrs by propidium iodide staining based flow cytometric method (reference value: 58.69 to 62.23%); format: functional
# MCF7 [26] = test: Cell cycle arrest in human MCF7 cells assessed as accumulation at S phase at 0.9 uM after 12 hrs by propidium iodide staining based flow cytometric method (reference value: 27.63 to 32.34%); format: functional
# MCF7 [27] = test: Cell cycle arrest in human MCF7 cells assessed as accumulation at G1 phase at 0.6 uM after 4 hrs by propidium iodide staining based flow cytometric method (reference value: 60.19 to 60.87%); format: functional
# MCF7 [28] = test: Cell cycle arrest in human MCF7 cells assessed as accumulation at S phase at 0.6 uM after 12 hrs by propidium iodide staining based flow cytometric method (reference value: 27.63 to 32.34%); format: functional
# MCF7 [29] = test: Induction of apoptosis in human MCF7 cells assessed as late apoptotic cells at 2 uM after 24 hrs by Annexin-V-FITC/propidium iodide staining based flow cytometric method (reference value: 2 to 3.7%); format: functional
# MCF7 [30] = test: Cell cycle arrest in human MCF7 cells assessed as accumulation at S phase at 0.6 uM after 16 hrs by propidium iodide staining based flow cytometric method (reference value: 29.55 to 32.22%); format: functional
# MCF7 [31] = test: Induction of apoptosis in human MCF7 cells assessed as viable cells at 8 uM after 24 hrs by Annexin-V-FITC/propidium iodide staining based flow cytometric method (reference value: 91.6 to 92.7%); format: functional; conditions: MCF7, 24 h, read-out: Activity
# MCF7 [32] = test: Cell cycle arrest in human MCF7 cells assessed as accumulation at G1 phase at 0.6 uM after 12 hrs by propidium iodide staining based flow cytometric method (reference value: 58.69 to 62.23%); format: functional
# MCF7 [33] = test: Cell cycle arrest in human MCF7 cells assessed as accumulation at G2/M phase at 0.9 uM after 12 hrs by propidium iodide staining based flow cytometric method (reference value: 5.43 to 13.68%); format: functional
# MCF7 [34] = test: Cell cycle arrest in human MCF7 cells assessed as accumulation at G2/M phase at 0.6 uM after 8 hrs by propidium iodide staining based flow cytometric method (reference value: 7.59 to 9.58%); format: functional
# MCF7 [35] = test: Induction of apoptosis in human MCF7 cells assessed as viable cells at 2 uM after 24 hrs by Annexin-V-FITC/propidium iodide staining based flow cytometric method (reference value: 91.6 to 92.7%); format: functional; conditions: MCF7, 24 h, read-out: Activity
compound,measurement,setting,value
COc1cc([C@@H]2c3cc4c(cc3[C@H](O)[C@H]3COC(=O)[C@H]23)OCO4)cc(OC)c1OC [PODOFILOX],Activity,MCF7 [1],7.87%
same,Activity,MCF7 [2],29.49%
same,viability at 4 µM,MCF7 [3],79.4%
same,viability at 12 µM,MCF7 [4],62.8%
same,Activity,MCF7 [5],5.5%
same,IC50,L02,3.72 µM
same,IC50,HeLa,7.45 µM
same,Activity,MCF7 [6],45.4 - 47.67%
same,Activity,MCF7 [7],8.17%
same,Activity,MCF7 [8],10.1%
same,IC50,A549,9.34 µM
same,IC50,MCF7 [9],7.13 µM
same,Activity,MCF7 [10],29.63%
same,Activity,MCF7 [11],2.34%
same,Activity,MCF7 [12],31.73%
same,Activity,MCF7 [13],17.4%
same,Activity,MCF7 [14],6.65%
same,Activity,MCF7 [15],22.4%
same,Activity,MCF7 [16],4.65%
same,Activity,MCF7 [17],10.5%
same,Activity,MCF7 [18],30.34%
same,Activity,MCF7 [19],12.4%
same,Activity,MCF7 [20],1.69%
same,IC50,HepG2,5.81 µM
same,Activity,MCF7 [21],11.02%
same,Activity,MCF7 [22],13.4%
same,Activity,MCF7 [23],37.52%
same,Activity,MCF7 [24],62.2%
same,Activity,MCF7 [25],40.17%
same,Activity,MCF7 [26],19.79%
same,Activity,MCF7 [27],47.97%
same,Activity,MCF7 [28],27.34 - 31.52%
same,Activity,MCF7 [29],8.61%
same,Activity,MCF7 [30],26.78%
same,viability at 8 µM,MCF7 [31],72.9%
same,Activity,MCF7 [32],20.81 - 27.26%
same,Activity,MCF7 [33],72.04%
same,Activity,MCF7 [34],30.75%
same,viability at 2 µM,MCF7 [35],84.2%
